# Compound activity: PubChem, Broad Institute
# DENV2 CPE: DENV2-induced cell death inhibition; DENV2-infected cells, cytopathic effect rescue, plate reader; CPE inhibition, % at 9.99 µM; actives 1.7% (n = 350,000); AID 651640; in the data active = CPE inhibition above about 20%, passing the limit was not always enough; inconclusive = no clear call, values can overlap the other calls; tested in BHK-21 cells;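 note: 0% = median of neutral control wells and 100% = median of positive control wells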
# CAL PDZ FP-1: blocks peptide binding to human CAL PDZ domain; purified CAL PDZ, TMR-peptide fluorescence polarization, 1 h; actives 0.02% (n = 330,000); Q9HD26; AID 504414; inhibition, % at 20 µM;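 active = highest replicate inhibition of at least 40%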;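 note: plate controls were DMSO neutral control wells for no effect and unlabeled competitor peptide control wells for full effect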
#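 System: tagged CAL PDZ domain. Schedule: 1 h room-temperature incubation prior to read. Signal: fluorescence polarization (mP). Measure: percent inhibition from loss of millipolarization.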
# ERAP1 HTS inh: blocks human ERAP1 aminopeptidase activity; Q9NZ08; recombinant ERAP1, Leu-AMC fluorescence, 60 min; inhibition, % at 10.7 µM; actives 0.15% (n = 340,000); AID 652197;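 active = mean replicate inhibition of at least 30%, or all replicates individually reaching that 30% level; inactive = mean below 30% and not every replicate reaching it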;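 note: 0% = neutral control wells and 100% = L-leucinethiol positive control wells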
# Target sequence (Q9NZ08 whole entry, looked up): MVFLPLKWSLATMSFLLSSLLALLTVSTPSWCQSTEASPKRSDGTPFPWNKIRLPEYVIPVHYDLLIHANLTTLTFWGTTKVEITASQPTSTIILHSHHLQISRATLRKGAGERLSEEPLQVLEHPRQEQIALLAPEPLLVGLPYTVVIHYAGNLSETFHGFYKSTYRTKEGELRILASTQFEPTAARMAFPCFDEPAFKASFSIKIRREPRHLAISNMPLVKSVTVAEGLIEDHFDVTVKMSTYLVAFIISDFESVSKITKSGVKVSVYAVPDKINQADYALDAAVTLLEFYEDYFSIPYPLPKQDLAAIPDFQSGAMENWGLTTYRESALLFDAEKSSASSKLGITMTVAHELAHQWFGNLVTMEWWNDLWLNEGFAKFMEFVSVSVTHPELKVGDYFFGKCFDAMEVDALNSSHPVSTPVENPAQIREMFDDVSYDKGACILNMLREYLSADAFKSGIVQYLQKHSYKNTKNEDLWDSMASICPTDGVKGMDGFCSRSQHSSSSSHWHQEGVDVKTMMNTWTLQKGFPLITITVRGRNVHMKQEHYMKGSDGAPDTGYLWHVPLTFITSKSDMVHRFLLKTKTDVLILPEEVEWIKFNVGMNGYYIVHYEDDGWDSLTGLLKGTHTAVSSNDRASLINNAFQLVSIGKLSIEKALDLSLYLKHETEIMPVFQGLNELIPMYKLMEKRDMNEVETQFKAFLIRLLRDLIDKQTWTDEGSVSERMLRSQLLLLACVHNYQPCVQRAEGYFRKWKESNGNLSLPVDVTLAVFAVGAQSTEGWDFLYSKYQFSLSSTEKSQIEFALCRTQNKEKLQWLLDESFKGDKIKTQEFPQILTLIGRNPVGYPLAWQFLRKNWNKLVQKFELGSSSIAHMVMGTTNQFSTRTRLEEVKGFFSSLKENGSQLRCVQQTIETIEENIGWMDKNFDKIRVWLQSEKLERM
# S100A4 inh HTS: S100A4-myosin IIA interaction inhibition. actives 0.14% (n = 360,000). P26447. AID 652163. S100A4/TAMRA-MyoIIA peptide fluorescence polarization. inhibition, % at 10.7 µM;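 active = mean inhibition of at least 70% across replicates, with every replicate also reaching that level; inconclusive = mean inhibition reaches 70% but some replicates fall short; inactive = mean inhibition below 70%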
#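 assay system = human S100A4 monomer with TAMRA-labelled myosin IIA peptide | also added = labelled myosin peptide probe, 5 nM | incubation = 5 min between mix addition and reading | control set = DMSO and TFP controls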
# CAL PDZ FP-2: blocks peptide binding to the human CAL PDZ domain; Q9HD26; purified CAL PDZ, TMR-peptide fluorescence polarization, 1 h; inhibition, % at 24.9 µM; actives 0.92% (n = 300,000); AID 602252;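 active = mean inhibition of at least 30% with at least half of replicates also reaching 30%; inconclusive = no clear call, values can overlap the other calls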;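 note: 0% = DMSO neutral control and 100% = excess unlabeled competitor peptide PRC23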
# SIRT5 block: sirtuin-5 (human) deacylase inhibition. AID 652115. inhibition, % at 15 µM. Purified SirT5, succinyl-peptide AMC, trypsin-coupled fluorescence. actives 1.1% (n = 330,000). Q9NXA8; in the data active = inhibition above about 15%; inconclusive = no clear call, values can overlap the other calls
# An asterisk follows results filed as active; u = inconclusive; x = no result given. Sampled rows, rich in hits. Any-hit rate of the full collection: about 2.9%.
SMILES,DENV2 CPE,CAL PDZ FP-1,ERAP1 HTS inh,S100A4 inh HTS,CAL PDZ FP-2,SIRT5 block
Cc1ccc(C)c(N(CC(=O)N2CCCC2)S(C)(=O)=O)c1,-3,4,-7,6,77*,4
C[C@@H]1CN([C@@H](C)CO)C(=O)c2cc(NS(=O)(=O)c3cn(C)cn3)ccc2O[C@@H](C)CCCCO[C@@H]1CN(C)Cc1ccc(C(F)(F)F)cc1,x,x,2,-2,x,15*
CC(C)CCNC(=O)c1ccccc1NC(=O)C1=CSCCO1,-2,-3,-3,1,-2,0
CCNc1nc(N)c(C(=O)C23CC4CC(CC(C4)C2)C3)s1,53*,0,3,-3,-2,-1
Cc1noc(C)c1S(=O)(=O)Nc1ccc2c(c1)C(=O)N([C@H](C)CO)C[C@H](C)[C@H](CN(C)Cc1ccncc1)OCCCC[C@@H](C)O2,26*,x,-2,2,x,0
CCc1cc(Cn2nc(-c3ccccc3)cc2C(=O)NCc2ccc(C)cc2)on1,111*,0,1,3,-2,1
C[C@@H]1CN([C@H](C)CO)C(=O)c2cc(N(C)C)ccc2O[C@@H]1CN(C)S(=O)(=O)c1ccc(F)cc1,u,x,0,11,x,-2
C[C@H]1CCCCO[C@H](CN(C)C(=O)Nc2ccc(C(F)(F)F)cc2)[C@@H](C)CN([C@@H](C)CO)C(=O)c2cc(NC(=O)Nc3ccc(F)cc3)ccc2O1,-2,x,3,-10,x,17*
Cc1cccc(S(=O)(=O)N2CCCCN3[C@H](CO)[C@H](c4ccc(-c5cccnc5)cc4)[C@@H]3C2)c1,47*,x,-2,-4,x,6
COc1ccc2c3c(n(C)c2c1)[C@@H](CO)N(S(C)(=O)=O)CC31CCN(Cc2cccnc2)CC1,-5,x,3,6,x,x
O=C(C1CC1)N1CC(=O)N2[C@H](CO)[C@H](c3ccc(-c4cccnc4)cc3)[C@H]2C1,0,x,4,3,x,2
CC(=O)OC(C)=O,4,-2,0,79*,0,x
COCC(=O)Nc1ccc2c(c1)OC[C@@H](C)N(CCc1ccccc1)C[C@@H](C)[C@H](OC)CN(C)C2=O,7,x,1,-4,x,31*
COc1ccc(NC(=O)N[C@@H](CCSC)C(=O)O)cc1OC,-1,0,-2,-3,2,19*
O=C(c1ccccc1)c1c2c(cc3sc4ccccc4[n+]13)-c1cccc3cccc-2c13,x,24,x,x,11,x
COc1ccc(S(=O)(=O)N(C)C[C@H]2OCCCC[C@@H](C)Oc3ccc(NS(=O)(=O)c4cn(C)cn4)cc3C(=O)N([C@@H](C)CO)C[C@H]2C)cc1,16,x,0,6,x,16*
CN1CCCCN2[C@@H](CO)[C@@H](c3ccc(C#CC4(O)CCCC4)cc3)[C@@H]2C1,0,x,4,92*,x,-3
O=C(COC(=O)CCCN1C(=O)c2ccccc2C1=O)Nc1ncc(Cl)cc1Cl,x,-1,x,x,40*,x
CNC(=O)N(O)C1N(C)C(=O)N(CC(=O)OC)C1(C)C (stereo unspecified),x,-1,x,x,0,x
O=C(NC1CCC1)[C@H]1[C@H](CO)[C@H]2Cn3c(ccc(-c4ccccc4)c3=O)[C@H]2N1CC1CC1,0,x,1,3,x,-1
Cc1ccc(C(=O)NCCc2cc3ccc(C)c(C)c3[nH]c2=O)cc1[N+](=O)[O-],50*,1,0,0,3,2
C[C@@H]1CN([C@H](C)CO)C(=O)Cc2cc(NC(=O)Cn3cnnn3)ccc2O[C@@H]1CN(C)Cc1ccc(C(=O)Nc2ccccc2N)cc1,112*,x,1,2,x,-3
C[C@@H]1CN([C@H](C)CO)C(=O)c2cc(NS(=O)(=O)c3ccccc3)ccc2O[C@H]1CN(C)Cc1ccc(Oc2ccccc2)cc1,-2,x,-2,12,x,10
COc1ccc(-c2nc3cc(C)ccn3c2NCC2CCCO2)cc1OC (stereo unspecified),x,-1,x,x,0,x
C[C@@H]1CCCCO[C@H](CN(C)S(=O)(=O)c2ccc(Cl)cc2)[C@@H](C)CN([C@@H](C)CO)C(=O)c2cc(NC(=O)Nc3ccc(C(F)(F)F)cc3)ccc2O1,32*,x,x,x,x,x
SMILES,DENV2 CPE,CAL PDZ FP-1,ERAP1 HTS inh,S100A4 inh HTS,CAL PDZ FP-2,SIRT5 block
COc1ccc(S(=O)(=O)N(C)C[C@@H]2OCCCC[C@@H](C)Oc3ccc(NC(=O)Nc4ccc(C(F)(F)F)cc4)cc3C(=O)N([C@@H](C)CO)C[C@@H]2C)cc1,11,x,-2,0,x,28*
COc1cc(C(=O)NC(c2ccccc2)c2ccccc2)cc(OC)c1OC,2,0,-6,-2,51*,-2
COC(=O)C[C@H]1CC[C@H]2[C@@H](COc3ccc(NC(=O)Cc4cccs4)cc3C(=O)N2C)O1,-2,x,-2,2,x,4
C=CCOc1ccc(Br)cc1CNC(C)(C)CO,-4,1,-1,-2,-4,-3
Cc1cc(C)c(C#N)c(Nc2cccc(C)c2C)n1,5,4,-7,-7,83*,-1
CC(=O)N[C@H]1CC[C@H](CCNC(=O)C2CCCC2)O[C@H]1CO,-2,x,-2,5,x,-2
C[C@@H]1CCCCO[C@@H](CN(C)S(=O)(=O)c2cn(C)cn2)[C@H](C)CN([C@@H](C)CO)C(=O)c2cc(NC(=O)C3CCCCC3)ccc2O1,3,x,-9,116*,x,5
COc1ccc(NC(=O)N2CC(=O)N3[C@@H](CO)[C@H](c4ccc(C#CCC5CCCC5)cc4)[C@@H]3C2)cc1,23*,x,-2,10,x,11
C[C@@H]1CCCCO[C@@H](CN(C)C(=O)Nc2ccc(C(F)(F)F)cc2)[C@@H](C)CN([C@H](C)CO)C(=O)c2cc(NS(=O)(=O)c3ccc(Cl)cc3)ccc2O1,-3,x,-1,-1,x,11
COc1ccc(COC[C@@]23Oc4ccccc4[C@@H](NC(=S)N2C)[C@H]3CO[Si](C)(C)C(C)(C)C)cc1,6,x,-1,7,x,-1
CCOC(=O)c1oc2ccc(S(=O)(=O)n3nc(-c4ccc(C)cc4)cc3N)cc2c1C,90*,-4,x,1,x,x
O=C(c1ccncc1)N1CC[C@@H]2[C@H](CO)Nc3ccc(Br)cc3[C@@H]21,2,x,x,x,x,x
CN(C)CC#Cc1ccc([C@H]2[C@@H](CO)N3C(=O)CN(C(=O)c4cccc(F)c4)C[C@@H]23)cc1,0,x,x,-10,x,-7
C[C@@H]1CCCCO[C@@H](CN(C)C(=O)Nc2ccccc2)[C@H](C)CN([C@H](C)CO)C(=O)c2cc(NC(=O)CCC(F)(F)F)ccc2O1,-5,x,2,-4,x,8
CC[C@]12c3[nH]c4ccccc4c3CCN1C(=O)C(CC(=O)NC/C=C(\C)CCC=C(C)C)C[C@@H]2C(=O)N1CCN(C(=O)c2ccco2)CC1 (stereo partly specified),0,1,10,3,-3,16*
C[C@H](CO)N1C[C@H](C)[C@@H](CN(C)Cc2ccc(C(=O)O)cc2)OCCCC[C@H](C)Oc2ccc(NC(=O)Nc3ccc(C(F)(F)F)cc3)cc2C1=O,-6,x,0,-5,x,-4
CC(C(=O)NCC1CCCO1)N1C(=O)C2C3CC(C(Br)C3Br)C2C1=O (stereo unspecified),8,1,x,0,109*,5
